{"source": "paper PMC11638133", "about": "(Journal of Veterinary Internal Medicine, 2024)", "key": {"[1]": {"assay": "Plasma pharmacokinetics of active drug metabolites after oral CARDALIS®", "format": "in vivo, beagle dogs", "details": "linear mixed model, AUC over the first 24 hours, natural logarithmic scale", "how_it_was_run": "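Healthy purpose-bred beagles, 6 per group, were fed a low-sodium diet for 5 days, then given an oral ACE-inhibitor/mineralocorticoid-antagonist combination for 14 days at 0.25+2 mg/kg q24h, 0.25+2 mg/kg q12h or 0.5+4 mg/kg q12h. Serial Day-13 plasma was stored at −80°C, and three active metabolites were measured by LC-MS/MS. […] Dose–AUC used a linear mixed model (dog random effect, ln scale).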"}, "[2]": {"tested_on": "renin‐angiotensin‐aldosterone system (RAAS)", "details": "2 mg/kg PO q24h vs 4 mg/kg PO q24h, monotherapy; cited from earlier work"}, "[3]": {"tested_on": "renin‐angiotensin‐aldosterone system (RAAS)", "details": "cited from earlier work"}, "[4]": {"details": "highest dose 4 times higher than lowest dose of benazepril"}}}
{"smiles": "C[C@]12CCC(=O)C=C1C=C[C@@H]1[C@@H]2CC[C@@]2(C)[C@H]1CC[C@@]21CCC(=O)O1", "note": "[Canrenone, canrenone]", "values": [{"measurement": "increase in AUC for a 1 mg increase in dose", "setting": "[1]", "result": 1.54, "unit": "units"}]}
{"smiles": "CS[C@@H]1CC2=CC(=O)CC[C@]2(C)[C@H]2CC[C@@]3(C)[C@@H](CC[C@@]34CCC(=O)O4)[C@H]12", "note": "[TMS, 7‐alpha‐thiomethylspironolactone]", "values": [{"measurement": "increase in AUC for a 1 mg increase in dose", "setting": "[1]", "result": 1.50, "unit": "units"}]}
{"smiles": "CC(=O)S[C@@H]1CC2=CC(=O)CC[C@]2(C)[C@H]2CC[C@@]3(C)[C@@H](CC[C@@]34CCC(=O)O4)[C@H]12", "note": "[spironolactone]", "values": [{"measurement": "Dose-dependent differences in RAAS metabolites (including aldosterone)", "setting": "[2]", "result": "no dose‐dependent differences in RAAS metabolites (including aldosterone)"}]}
{"smiles": "CCOC(=O)[C@H](CCc1ccccc1)N[C@H]1CCc2ccccc2N(CC(=O)O)C1=O", "note": "[benazepril]", "values": [{"measurement": "difference in mean ACE‐S between the highest and lowest doses", "setting": "[3]; [4]", "result": "−59", "unit": "%"}, {"measurement": "difference in mean Ang1‐7 between the highest and lowest doses", "setting": "[3]; [4]", "result": "+47%"}, {"measurement": "difference in mean AngII between the highest and lowest doses", "setting": "[3]; [4]", "result": "−38", "unit": "%"}, {"measurement": "lower values of AngII", "setting": "[3]; highest dose studied (0.5 mg/kg) compared to the lowest dose studied (0.125 mg/kg)", "result": 38, "unit": "%"}]}
{"smiles": "O=C(O)CN1C(=O)[C@@H](N[C@@H](CCc2ccccc2)C(=O)O)CCc2ccccc21", "note": "[Benazeprilat, benazeprilat]", "values": [{"measurement": "increase in AUC for a 1 mg increase in dose", "setting": "[1]", "result": 1.99, "unit": "ng·h/mL"}]}
